# A selection: hits, their analogues and other compounds. The true share with any hit is near 1.9%.
# p-CIP stab down = compounds decreasing mouse p/CIP protein stability; decrease of EGFP signal, % at 10 µM; 0.01% of 290,000 active; F442A p/CIP-EGFP cells, EGFP fluorescence, 16 h; Q05BA5;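 active = EGFP signal decrease of at least 30% at 10 µM or well 3 SD below plate mean, unless failing retest; inactive = the rest, including hits failing retest or dose response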
# VIM-2 inhibitor = inhibitors of Pseudomonas aeruginosa VIM-2 metallo-beta-lactamase; purified VIM-2, nitrocefin hydrolysis, epi-absorbance fluorescence; AID 1527; 0.89% of 290,000 active; inhibition, % at 5.6 µM;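 active = inhibition above the mean of all tested compounds plus 3 SD, cutoff set per screening run, cut at about 7.5% in these data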;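 also: red hydrolysis product quenches plate fluorescence so inhibitors raise well fluorescence; 0% = enzyme with DMSO and 100% = DMSO without enzyme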
# SUMO HTRF inh = inhibitors of human SUMOylation (UBC9); inhibition, % at 35 µM; P63279; HTRF SUMOylation assay, SAE1/SAE2 + UBC9, in vitro; 0.36% of 290,000 active; in the data active = inhibition above about 50%, passing the limit was not always enough
# Target sequence (P63279 whole entry, looked up): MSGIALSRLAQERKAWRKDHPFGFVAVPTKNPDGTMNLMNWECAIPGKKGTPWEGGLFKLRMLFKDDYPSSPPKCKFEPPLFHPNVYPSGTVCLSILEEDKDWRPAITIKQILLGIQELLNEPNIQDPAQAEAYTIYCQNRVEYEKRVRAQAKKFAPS
# Fh CTSL1 inh = counter-screen for PFM18AAP inhibitors: inhibitors of F. hepatica cathepsin L1 | recombinant F. hepatica cathepsin L1, Z-Leu-Arg-MCA fluorescence | inhibition, % at 5.96 µM | 0.49% of 300,000 active;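 active = inhibition above the mean of all tested compounds plus 3 SD, set per screening campaign, cut at about 17% in these data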;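 also: 0% = plate median of test compound wells and 100% = 1 µM Z-Phe-Ala-diazomethylketone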
# IMP-1 inh-1 = inhibitors of Pseudomonas aeruginosa IMP-1 metallo-beta-lactamase; inhibition, % at 5.6 µM; purified IMP-1, nitrocefin hydrolysis, epi-absorbance fluorescence; 0.45% of 290,000 active;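 active = inhibition above the mean plus 3 SD of all compounds in the same screening run, cut at about 4.5% in these data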;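 also: 0% = IMP-1 with DMSO and 100% = DMSO wells lacking enzyme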
#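 system = purified recombinant IMP-1 beta-lactamase | amount = 0.2 nM IMP-1, as dispensed | medium = HEPES buffer pH 7.1 with ZnSO4 and Brij 35 | times = 25 °C, 15 min preincubation, 25 min reaction | detection = plate fluorescence quenching by hydrolysis product, ex 480/em 530 nm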
# T cell modulator = T cell immune modulators affecting CD8 T cell-vesicle binding | 2C CD8+ T cell-vesicle binding, flow cytometry; active compounds read low | response (vesicle binding), % at 7 µM | 0.068% of 330,000 active | AID 2052;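 active = response, share of CD8 T cells binding vesicles, and their 90th percentile fluorescence all below set limits, cut at about 80% in these data, passing the limit was not always enough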;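 also: values below 100% mean blocked vesicle binding to the CD8+ T cells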
#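 Benchmarks: naked versus QL9-loaded vesicles / Assay system: purified 2C TCR transgenic mouse naive CD8+ T cells / Technique: high-throughput flow cytometry with anti-B7-1 and anti-CD8 staining / Timing: Cell–vesicle co-incubation 1.5 h at 37 °C, staining 20 min on ice / Read-out: percent CD8+ FL2 mean versus row control / Probe or stimulus: QL9-loaded Drosophila micro-vesicles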
# IMP-1 inh-2 = blocks IMP-1 metallo-beta-lactamase in VIM-2 selectivity screen; shares compounds with VIM-2 inhibitor; purified IMP-1, nitrocefin hydrolysis, epi-absorbance fluorescence; inhibition, % at 5.6 µM; 1,300 tested, under 10 active; AID 1856; call rule not given here;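 also: 0% = enzyme with vehicle and 100% = vehicle without enzyme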
# VIM-2 FRET ctr = counter-screen for VIM-2 inhibitors: epi-absorbance artifacts via FRET; shares compounds with VIM-2 inhibitor; purified VIM-2, CCF2 FRET substrate hydrolysis; inhibition, % at 5.6 µM; 23% of 1,300 active; AID 1857;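 active = inhibition above the mean of all tested compounds plus 3 SD, cut at about 19% in these data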;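 also: 0% = VIM-2 plus DMSO and 100% = no enzyme wells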
# TEM-1 counter = selectivity counter-screen for VIM-2 inhibitors: E. coli TEM-1 inhibitors | shares compounds with VIM-2 inhibitor | Purified TEM-1, nitrocefin hydrolysis, epi-absorbance fluorescence | inhibition, % at 5.6 µM | 3% of 1,300 active;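 active = inhibition above that campaign's mean inhibition plus 3 SD, cut at about 0.46% in these data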;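 also: 0% = TEM-1 with DMSO and 100% = TEM-1 with 100 µM potassium clavulanate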
# Target sequence (P62593 whole entry, looked up): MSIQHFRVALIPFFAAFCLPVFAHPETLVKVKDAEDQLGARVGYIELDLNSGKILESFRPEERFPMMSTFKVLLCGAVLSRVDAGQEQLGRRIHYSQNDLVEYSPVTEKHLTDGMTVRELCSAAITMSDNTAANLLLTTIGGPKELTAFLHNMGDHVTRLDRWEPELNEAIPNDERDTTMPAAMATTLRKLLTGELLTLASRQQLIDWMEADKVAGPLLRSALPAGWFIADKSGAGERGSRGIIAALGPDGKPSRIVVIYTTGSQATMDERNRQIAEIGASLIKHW
# VIM-2 confirm 2 = confirmation of P. aeruginosa VIM-2 metallo-beta-lactamase inhibitors; shares compounds with VIM-2 inhibitor; purified VIM-2, nitrocefin hydrolysis, epi-absorbance; inhibition, % at 5.6 µM; 96% of 1,300 active;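 active = inhibition of the VIM-2 beta-lactamase enzyme above about 11% from the earlier first-round screen, limit read from the data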;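 also: 0% = VIM-2 with DMSO and 100% = buffer wells without enzyme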
# Numbers without * were called inactive; i = inactive; nt = not tested or not shown.
SMILES,p-CIP stab down,VIM-2 inhibitor,SUMO HTRF inh,Fh CTSL1 inh,IMP-1 inh-1,T cell modulator,IMP-1 inh-2,VIM-2 FRET ctr,TEM-1 counter,VIM-2 confirm 2
Cc1csc(SCC(=O)Nc2cc(S(=O)(=O)N(C)C)ccc2C)n1,nt,nt,nt,6,nt,i,nt,nt,nt,nt
Cc1ccc2oc(=O)c3cc(C(=O)N4CCN(C)CC4)sc3c2c1,-6,13*,11,-2,-1,142,-4,4,-9,20*
CC(C)CNc1nc(N)c([N+](=O)[O-])c(N2CCCCCC2)n1,-6,-2,8,-2,-2,265,nt,nt,nt,nt
Cc1ccc(-c2ccc(/C=N/n3cnnc3)o2)cc1Cl,7,21*,17,6,-4,100,-4,-9,-7,45*
CC1CCc2nc3ccc(S(=O)(=O)N4CCC(C(=O)NCc5ccccc5Cl)CC4)cc3c(C(=O)O)c2C1 (stereo not given),-2,-2,9,-5,0,416,nt,nt,nt,nt
ClC(Cl)(Cl)c1nc2ccccc2n2nncc12,-17,24*,10,4,-2,316,-2,0,-6,38*
CCOc1cc(-c2c(C#N)c(N)nc3c2CCc2ccccc2-3)ccc1O,7,0,-10,1,-2,226,nt,nt,nt,nt
COC(=O)c1c(C(=O)OC)c2oc3ccccc3n2c1Cl,-11,14*,14,-3,-3,178,-2,2,-5,18*
CCOC(=O)N1CCC(Nc2ccc3nnc(-c4ccccc4)n3n2)CC1,-9,15*,0,-1,-4,210,-3,0,-3,24*
N#Cc1cccnc1N1CCN(C(=O)c2ccc3c(c2)S(=O)(=O)c2ccccc2C3=O)CC1,nt,nt,nt,1,nt,385,nt,nt,nt,nt
Cn1c(C(=O)NCCCN2CCCCCC2)cc2c(=O)n(C)c3ccccc3c21,-8,22*,-2,1,1,404,0,-2,-4,29*
COC(=O)[C@@H]1C[C@@]2(Br)c3ccccc3N(S(=O)(=O)c3ccccc3)[C@H]2N1C(=O)OC,nt,nt,nt,-2,nt,481,nt,nt,nt,nt
O=C(COC(=O)C1Cc2ccccc2CN1C(=O)c1ccccc1)Nc1ccc(SC(F)F)cc1 (stereo not given),5,-2,-16,-5,-2,358,nt,nt,nt,nt
O=C(O)CCC(=O)N1CCN(c2ccc(C(=O)c3ccc(F)cc3)cc2)CC1,1,16*,-11,-1,-2,163,-3,0,-6,7
COc1ccc(CNCc2cn(-c3cccc(F)c3)nc2-c2ccc(C)o2)cc1,-2,-1,-8,1,-2,266,nt,nt,nt,nt
Cc1nn2c(NCCCN(C)C)c3c(nc2c1-c1ccccc1)CCC3,-2,14*,-4,1,-3,434,-3,-5,-7,37*
CCOc1ccc(NC(=O)CSc2nc3ccccc3nc2N2CCOCC2)cc1,-8,-1,12,4,-1,696,nt,nt,nt,nt
CSc1nnc2c3cc(F)ccc3n(C)c2n1,-9,14*,6,4,-3,138,-2,0,-4,24*
c1ccc2cc(CCO[C@H]3CCCCO3)ncc2c1,nt,nt,nt,nt,nt,287,nt,nt,nt,nt
C(=N\Nc1ncnc2sc3c(c12)CCC3)/c1ccncc1,-1,34*,30,2,-5,736,-2,-6,-4,53*
c1ccc2c(Nc3ccc4c(c3)OCCO4)c3c(nc2c1)CCCC3,3,15*,0,3,-1,873,-3,-5,-2,23*
O=C(O)c1nnn(-c2ccc(F)cc2F)c1-c1ccccc1,-8,0,9,0,-1,226,nt,nt,nt,nt
S=c1[nH]nc(-c2ccco2)n1C1CCCCC1,-5,25*,2,1,-2,254,-3,52*,-6,34*
CCn1c2ccccc2c2nnc(SCC(N)=O)nc21,-9,5,12,4,-5,754,nt,nt,nt,nt
Cc1ccc(NC(=O)c2ccc3nccnc3c2)c(C)c1,0,2,9,5,-1,292,nt,nt,nt,nt
SMILES,p-CIP stab down,VIM-2 inhibitor,SUMO HTRF inh,Fh CTSL1 inh,IMP-1 inh-1,T cell modulator,IMP-1 inh-2,VIM-2 FRET ctr,TEM-1 counter,VIM-2 confirm 2
COc1ccc(CCNc2oc(-c3ccc(OC)c(OC)c3)nc2C#N)cc1,-18,-1,12,0,-5,273,nt,nt,nt,nt
CN(C)CCOC(=O)NC12CC3CC(CC(C3)C1)C2,-12,0,18,-4,-2,530,nt,nt,nt,nt
COc1cc(/C=C2\C(=O)N(c3ccccc3)N=C2C)ccc1Oc1ccc([N+](=O)[O-])cc1[N+](=O)[O-],-9,-3,nt,-4,-3,538,nt,nt,nt,nt
Cc1nc(SCC(=O)Nc2cccnc2Cl)nc(C)c1C,-12,-2,17,3,-2,199,nt,nt,nt,nt
COC(=O)c1ccc(-c2ccc(C(=O)N3CCCN(C)CC3)cc2)cc1,-2,13*,21,nt,-4,nt,-4,30*,-6,21*
O=C1C(=O)N(C2CCS(=O)(=O)C2)C(c2cccc(O)c2)/C1=C(/O)c1ccc(Cl)cc1 (stereo not given),2,0,12,1,0,389,nt,nt,nt,nt
CCCn1c(N2CCN(Cc3ccc(Cl)cc3)CC2)nc2ccccc21,-17,-2,-2,2,0,238,nt,nt,nt,nt
CC(=C/c1ccccc1)/C=N/n1c(-c2ccco2)n[nH]c1=S,-3,17*,-12,2,-2,304,-3,38*,-7,23*
COc1ccccc1Nc1nc(NCCCN(C)C)nc(N)c1[N+](=O)[O-],-9,27*,-15,-2,-5,405,-3,3,-7,44*
CNC(=O)CSc1nnc(NC(=O)C2CC(=O)N(c3ccccc3OC)C2)s1 (stereo not given),5,33*,5,0,-3,i,-4,-1,-4,0
C/C(Cl)=C/Cn1c(NCCCn2ccnc2)nc2c1c(=O)[nH]c(=O)n2C,-8,22*,7,2,-3,410,-4,-6,-4,45*
CC1=CC(=O)C(C(C)C)=C/C1=C(\c1cc(C(C)C)c(OP(=O)(O)O)cc1C)c1ccccc1C(=O)O,4,18*,20,8,-2,775,-2,32*,-3,25*
COc1ccc(CN2CCc3ccccc3C2)c(OC)c1,-4,-3,8,2,-2,852,nt,nt,nt,nt
